Results: ChEMBL document CHEMBL4433221, “Novel Sustainable-by-Design HDAC Inhibitors for the Treatment of Alzheimer's Disease” (ACS Med Chem Lett, 2019)
Calls of active or inactive are those of the source. The calls are words filed in the database; no cut-off is given here.

Experiments:
[1] = Permeability of the compound at pH 7.4 PBS buffer at 100 uM measured upto 6 hrs by PAMPA-BBB assay
[2] = biological target: Histone deacetylase 4 (Homo sapiens) (UniProt P56524); assay: Inhibition of human recombinant HDAC4 using fluorogenic trifluoroacetyl lysine as substrate at 10 uM by fluorescence method
Sequence of Histone deacetylase 4 (Homo sapiens) (P56524 whole entry, canonical isoform): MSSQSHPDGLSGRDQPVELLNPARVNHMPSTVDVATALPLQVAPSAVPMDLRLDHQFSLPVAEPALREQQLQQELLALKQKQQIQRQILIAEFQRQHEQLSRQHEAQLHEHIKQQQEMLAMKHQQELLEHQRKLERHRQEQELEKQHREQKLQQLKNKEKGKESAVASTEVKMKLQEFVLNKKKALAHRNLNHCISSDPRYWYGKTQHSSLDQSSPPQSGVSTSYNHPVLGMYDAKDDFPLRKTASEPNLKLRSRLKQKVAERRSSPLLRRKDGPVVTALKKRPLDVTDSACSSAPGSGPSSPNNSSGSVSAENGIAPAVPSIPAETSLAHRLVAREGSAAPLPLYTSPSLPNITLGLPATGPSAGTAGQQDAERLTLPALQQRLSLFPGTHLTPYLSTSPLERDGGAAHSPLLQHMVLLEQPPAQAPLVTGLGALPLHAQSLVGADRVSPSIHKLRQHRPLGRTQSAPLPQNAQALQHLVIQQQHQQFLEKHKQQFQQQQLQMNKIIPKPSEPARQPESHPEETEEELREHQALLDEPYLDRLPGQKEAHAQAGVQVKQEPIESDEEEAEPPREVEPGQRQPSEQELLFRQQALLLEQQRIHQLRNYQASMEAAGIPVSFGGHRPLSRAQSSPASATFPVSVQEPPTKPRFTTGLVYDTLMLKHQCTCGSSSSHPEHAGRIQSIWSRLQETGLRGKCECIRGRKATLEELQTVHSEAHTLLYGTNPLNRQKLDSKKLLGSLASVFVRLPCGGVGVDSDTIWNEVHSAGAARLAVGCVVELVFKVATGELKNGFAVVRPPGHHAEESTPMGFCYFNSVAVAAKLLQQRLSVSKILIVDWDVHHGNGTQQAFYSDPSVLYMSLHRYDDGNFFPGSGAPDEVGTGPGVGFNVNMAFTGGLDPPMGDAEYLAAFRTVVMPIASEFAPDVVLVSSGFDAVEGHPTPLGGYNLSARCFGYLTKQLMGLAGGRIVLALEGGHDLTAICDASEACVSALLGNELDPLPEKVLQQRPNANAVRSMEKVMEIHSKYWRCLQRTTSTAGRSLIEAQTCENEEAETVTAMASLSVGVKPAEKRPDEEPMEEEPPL
Method in brief: (§1)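 Selectivity profile across HDAC isoforms 1–11 at a single concentration of 10 μM, run in duplicate.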

[3] = biological target: Histone deacetylase 2 (Homo sapiens) (UniProt Q92769); assay: Inhibition of human recombinant HDAC2 using fluorogenic peptide p53 residues 379-382 (RHKK(Ac)AMC) as residues at 10 uM mins by fluorescence method; method in brief: as §1
Sequence of Histone deacetylase 2 (Homo sapiens) (Q92769 whole entry, the tested form may be a part): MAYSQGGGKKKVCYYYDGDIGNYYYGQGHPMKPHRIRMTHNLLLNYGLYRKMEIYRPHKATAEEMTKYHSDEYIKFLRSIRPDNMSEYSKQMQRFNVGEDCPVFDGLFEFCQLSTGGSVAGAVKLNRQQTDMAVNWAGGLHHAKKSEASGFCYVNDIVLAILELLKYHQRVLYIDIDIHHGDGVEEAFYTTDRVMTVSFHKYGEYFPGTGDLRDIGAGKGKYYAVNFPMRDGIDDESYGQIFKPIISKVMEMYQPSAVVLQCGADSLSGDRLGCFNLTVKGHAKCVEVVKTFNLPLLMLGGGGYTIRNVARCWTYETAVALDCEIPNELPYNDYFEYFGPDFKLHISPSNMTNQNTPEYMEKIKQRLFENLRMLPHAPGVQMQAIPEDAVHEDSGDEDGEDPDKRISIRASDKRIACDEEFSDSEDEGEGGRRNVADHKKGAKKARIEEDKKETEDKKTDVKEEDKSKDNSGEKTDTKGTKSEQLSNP

[4] = biological target: T1, Histone deacetylase 11 (Homo sapiens) (UniProt Q96DB2); assay: Inhibition of human recombinant HDAC11 using fluorogenic trifluoroacetyl lysine as substrate at 10 uM by fluorescence method; method in brief: as §1
T1 sequence (whole entry): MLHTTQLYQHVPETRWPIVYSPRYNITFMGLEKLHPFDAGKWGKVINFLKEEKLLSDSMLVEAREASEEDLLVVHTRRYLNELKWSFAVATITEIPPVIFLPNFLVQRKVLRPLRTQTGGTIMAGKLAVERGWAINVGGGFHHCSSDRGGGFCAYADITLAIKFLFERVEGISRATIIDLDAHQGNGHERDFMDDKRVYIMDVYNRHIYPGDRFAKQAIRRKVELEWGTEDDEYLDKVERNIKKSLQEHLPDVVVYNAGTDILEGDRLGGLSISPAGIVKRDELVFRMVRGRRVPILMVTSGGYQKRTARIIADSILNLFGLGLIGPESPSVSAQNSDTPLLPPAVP

[5] = biological target: T2, Histone deacetylase 8 (Homo sapiens) (UniProt Q9BY41); assay: Inhibition of human recombinant HDAC8 using fluorogenic peptide p53 residues 379-382 (RHK(Ac)K(Ac)AMC) as residues at 10 uM by fluorescence method; method in brief: as §1
T2 sequence (whole entry): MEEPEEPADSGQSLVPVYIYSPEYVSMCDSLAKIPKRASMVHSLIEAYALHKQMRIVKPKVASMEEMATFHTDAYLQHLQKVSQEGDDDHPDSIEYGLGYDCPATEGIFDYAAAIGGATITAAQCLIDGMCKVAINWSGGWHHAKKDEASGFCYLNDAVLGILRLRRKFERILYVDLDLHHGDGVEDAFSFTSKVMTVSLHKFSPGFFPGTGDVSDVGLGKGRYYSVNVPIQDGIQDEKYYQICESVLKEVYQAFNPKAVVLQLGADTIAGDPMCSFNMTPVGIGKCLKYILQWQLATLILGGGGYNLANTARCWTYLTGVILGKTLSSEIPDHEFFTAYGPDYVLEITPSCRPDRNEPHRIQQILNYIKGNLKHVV

[6] = biological target: Histone deacetylase 5 (Homo sapiens) (UniProt Q9UQL6); assay: Inhibition of human recombinant HDAC5 using fluorogenic trifluoroacetyl lysine as substrate at 10 uM by fluorescence method; method in brief: as §1
Sequence of Histone deacetylase 5 (Homo sapiens) (Q9UQL6 whole entry, the tested form may be a part): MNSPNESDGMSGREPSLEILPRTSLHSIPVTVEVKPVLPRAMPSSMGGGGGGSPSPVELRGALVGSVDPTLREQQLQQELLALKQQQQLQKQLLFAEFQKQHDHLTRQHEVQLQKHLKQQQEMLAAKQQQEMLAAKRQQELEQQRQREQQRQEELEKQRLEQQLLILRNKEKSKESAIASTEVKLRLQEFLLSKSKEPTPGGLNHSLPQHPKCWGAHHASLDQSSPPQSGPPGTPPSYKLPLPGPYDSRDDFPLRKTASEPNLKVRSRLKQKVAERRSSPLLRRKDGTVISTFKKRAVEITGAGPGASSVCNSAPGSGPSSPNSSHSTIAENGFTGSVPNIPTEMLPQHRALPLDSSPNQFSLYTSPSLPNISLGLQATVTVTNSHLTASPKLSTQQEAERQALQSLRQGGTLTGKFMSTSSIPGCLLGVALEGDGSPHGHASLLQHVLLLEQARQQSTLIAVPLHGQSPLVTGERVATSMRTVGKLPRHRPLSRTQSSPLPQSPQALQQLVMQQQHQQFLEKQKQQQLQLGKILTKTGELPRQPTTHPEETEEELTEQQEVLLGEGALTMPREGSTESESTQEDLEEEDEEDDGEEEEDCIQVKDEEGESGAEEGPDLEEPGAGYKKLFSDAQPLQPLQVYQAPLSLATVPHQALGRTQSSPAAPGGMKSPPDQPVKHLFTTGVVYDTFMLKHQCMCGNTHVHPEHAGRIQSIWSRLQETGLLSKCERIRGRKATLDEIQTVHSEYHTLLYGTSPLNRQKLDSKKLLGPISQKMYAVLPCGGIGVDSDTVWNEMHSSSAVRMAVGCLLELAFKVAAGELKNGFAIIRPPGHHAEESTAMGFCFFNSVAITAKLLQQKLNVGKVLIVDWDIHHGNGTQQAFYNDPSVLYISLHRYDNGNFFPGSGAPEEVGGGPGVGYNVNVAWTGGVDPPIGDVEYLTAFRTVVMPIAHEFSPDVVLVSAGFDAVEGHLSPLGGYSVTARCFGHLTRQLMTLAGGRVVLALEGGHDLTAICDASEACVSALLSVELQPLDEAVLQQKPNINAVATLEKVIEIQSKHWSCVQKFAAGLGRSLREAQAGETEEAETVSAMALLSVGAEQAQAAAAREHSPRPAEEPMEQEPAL

[7] = biological target: T3, Protein deacetylase HDAC6 (Homo sapiens) (UniProt Q9UBN7); assay: Inhibition of human recombinant HDAC6 using fluorogenic peptide p53 residues 379-382 (RHKK(Ac)AMC) as residues at 10 uM by fluorescence method; method in brief: as §1
T3 sequence (whole entry): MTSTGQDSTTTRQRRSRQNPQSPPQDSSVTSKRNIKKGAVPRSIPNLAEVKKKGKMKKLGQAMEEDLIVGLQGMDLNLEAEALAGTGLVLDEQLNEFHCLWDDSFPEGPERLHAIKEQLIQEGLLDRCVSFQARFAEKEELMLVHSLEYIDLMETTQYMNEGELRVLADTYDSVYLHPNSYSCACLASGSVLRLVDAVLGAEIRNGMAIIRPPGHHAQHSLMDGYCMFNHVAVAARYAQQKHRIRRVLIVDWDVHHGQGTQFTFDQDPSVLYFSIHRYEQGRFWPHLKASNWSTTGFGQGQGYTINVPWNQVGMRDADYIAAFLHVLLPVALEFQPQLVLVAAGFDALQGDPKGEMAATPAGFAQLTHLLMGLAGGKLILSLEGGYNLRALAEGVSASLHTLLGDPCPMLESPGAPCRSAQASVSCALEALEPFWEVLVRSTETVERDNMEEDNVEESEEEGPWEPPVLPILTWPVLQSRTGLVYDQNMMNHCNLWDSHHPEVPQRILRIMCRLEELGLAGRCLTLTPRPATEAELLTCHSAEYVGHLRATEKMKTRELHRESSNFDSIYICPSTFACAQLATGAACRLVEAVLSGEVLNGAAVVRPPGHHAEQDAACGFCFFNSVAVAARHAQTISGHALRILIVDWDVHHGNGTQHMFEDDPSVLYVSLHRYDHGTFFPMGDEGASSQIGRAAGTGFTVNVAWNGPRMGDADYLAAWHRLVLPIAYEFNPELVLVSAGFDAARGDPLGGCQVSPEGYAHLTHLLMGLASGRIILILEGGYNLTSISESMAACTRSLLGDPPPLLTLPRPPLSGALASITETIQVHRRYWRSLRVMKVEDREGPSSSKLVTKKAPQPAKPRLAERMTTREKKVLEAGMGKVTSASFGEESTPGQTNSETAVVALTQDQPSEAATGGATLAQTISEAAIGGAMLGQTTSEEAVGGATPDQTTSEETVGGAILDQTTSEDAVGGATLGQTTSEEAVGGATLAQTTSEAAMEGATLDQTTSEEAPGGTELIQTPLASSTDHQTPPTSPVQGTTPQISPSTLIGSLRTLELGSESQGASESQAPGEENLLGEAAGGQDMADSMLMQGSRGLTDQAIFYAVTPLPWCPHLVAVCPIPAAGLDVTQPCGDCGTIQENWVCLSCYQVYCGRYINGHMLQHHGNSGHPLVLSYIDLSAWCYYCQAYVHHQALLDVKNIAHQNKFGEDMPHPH

Row | SMILES | Papp at 6 h, 100 µM [1] [×10⁻⁶ cm/s] | inhibition [2] | inhibition [3] | inhibition [4] | inhibition [5] | inhibition [6] | inhibition [7]
1 | COc1cccc(CCCCCCCC(=O)NO)c1 | 13.4 | inactive | inactive | inactive | inactive | inactive | Active
2 | COC(=O)c1c(CCCCCCCC(=O)NO)cccc1OC | 10.2 | inactive | inactive | inactive | inactive | inactive | Active
